From ChEMBL document CHEMBL2157916, “Design and synthesis of potent hydroxyethylamine (HEA) BACE-1 inhibitors carrying prime side 4,5,6,7-tetrahydrobenzazole and 4,5,6,7-tetrahydropyridinoazole templates” (Bioorg Med Chem Lett, 2012)

Experiments:
[1] = Apparent permeability across human Caco2 cells; type: ADME, cell-based; conditions: Caco-2
[2] = Intrinsic clearance in human liver microsomes; type: ADME, Microsome; conditions: read-out: CLH
[3] = Plasma concentration in C57/B1 mouse at […], sc administered for 24 hrs; type: ADME, organism-based
[4] = Drug uptake in C57/B1 mouse brain at 20 umol/kg, iv up to 6 hrs; type: ADME, organism-based; conditions: read-out: Drug uptake
Outline: (§1)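 Male C57/B1 mice dosed iv at 20 μmol/kg. Brain and plasma exposure measured 0.5 h after dose, with brain levels followed up to 6 h after dose.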

[5] = Ratio of drug uptake in brain to plasma in C57/B1 mouse at […], sc administered for 24 hrs; type: ADME, organism-based; conditions: read-out: BPR
[6] = Drug uptake in C57/B1 mouse brain at 20 umol/kg, iv at 0.5 hrs; type: ADME, organism-based; conditions: read-out: Drug uptake; outline: as §1
[7] = Plasma concentration in C57/B1 mouse at 20 umol/kg, iv at 0.5 hrs; type: ADME, organism-based; outline: as §1

| Papp [1] [×10⁻⁶ cm/s] | microsomal CLint [2] [µL/min/mg] | concentration at 24 h [3] [nM] | concentration at 6 h [4] [nM] | Kp at 24 h [5] | concentration at 0.5 h [6] [nM] | concentration at 0.5 h [7] [nM] | SMILES |
| --- | --- | --- | --- | --- | --- | --- | --- |
| 21 | 200 |  |  |  |  |  | CC(=O)N[C@@H](Cc1ccccc1)[C@H](O)CN[C@H]1CC(C)(C)Oc2ccc(CC(C)(C)C)cc21 |
| 1.5 | 25 | 450 | 68 | 0.69 | 200 | 4750 | CC(=O)N[C@@H](Cc1ccccc1)[C@H](O)CNC1CC(C)(C)Cc2nn(CC(C)(C)C)cc21 (mixture of isomers) |
| 5.6 | 82 |  |  |  |  |  | CC(=O)N[C@@H](Cc1ccccc1)[C@H](O)CNC1CC(C)(C)Oc2sc(CC(C)(C)C)cc21 (mixture of isomers) |
| 1.6 | 16 |  |  |  |  |  | CC(=O)N[C@@H](Cc1ccccc1)[C@H](O)CN[C@H]1CC(C)(C)Cc2nn(CC(C)C)cc21 |
| 5 | 70 |  |  |  |  |  | CC(=O)N[C@@H](Cc1ccccc1)[C@H](O)CN[C@H]1CC(C)(C)Cn2nc(CC(C)(C)C)cc21 |
|  | 15 |  |  |  |  |  | CC(=O)N[C@@H](Cc1ccccc1)[C@H](O)CNC1CC(C)(C)Cc2[nH]c(CC(C)(C)C)nc21 (mixture of isomers) |
